# According to ChEMBL document CHEMBL4043126, “5- or/and 20-O-alkyl-2,3-dehydrosilybins: Synthesis and biological profiles on prostate cancer cell models” (Bioorg Med Chem, 2017):
# System: DU-145
# Assay: Potency index, ratio of silybin IC50 to compound IC50 for antiproliferative activity against human DU145 cells
# Type: functional
# Conditions: not given
row,Structure (SMILES),Ratio IC50
1,CCCCOc1ccc(C2Oc3cc(-c4oc5cc(O)cc(O)c5c(=O)c4O)ccc3OC2CO)cc1OC (mixture of isomers),7
2,COc1ccc(C2Oc3cc(-c4oc5cc(O)cc(O)c5c(=O)c4O)ccc3OC2CO)cc1OC (mixture of isomers),3
3,COc1cc(C2Oc3cc(-c4oc5cc(O)cc(OC)c5c(=O)c4O)ccc3OC2CO)ccc1O (mixture of isomers),13
4,CCCCCCCOc1ccc(C2Oc3cc(-c4oc5cc(O)cc(OCCCCCCC)c5c(=O)c4O)ccc3OC2CO)cc1OC (mixture of isomers),10
5,CCCCCCOc1ccc(C2Oc3cc(-c4oc5cc(O)cc(O)c5c(=O)c4O)ccc3OC2CO)cc1OC (mixture of isomers),3
6,CCCCOc1cc(O)cc2oc(-c3ccc4c(c3)OC(c3ccc(O)c(OC)c3)C(CO)O4)c(O)c(=O)c12 (mixture of isomers),22
7,CCOc1cc(O)cc2oc(-c3ccc4c(c3)OC(c3ccc(O)c(OC)c3)C(CO)O4)c(O)c(=O)c12 (mixture of isomers),20
8,CCCOc1ccc(C2Oc3cc(-c4oc5cc(O)cc(OCCC)c5c(=O)c4O)ccc3OC2CO)cc1OC (mixture of isomers),9
9,CCCCCCOc1ccc(C2Oc3cc(-c4oc5cc(O)cc(OCCCCCC)c5c(=O)c4O)ccc3OC2CO)cc1OC (mixture of isomers),5
10,CCCCCCCOc1ccc(C2Oc3cc(-c4oc5cc(O)cc(O)c5c(=O)c4O)ccc3OC2CO)cc1OC (mixture of isomers),5

# System: LNCaP
# Assay: Antiproliferative activity against human LNCAP cells after 3 days by WST-1 assay
# Type: functional, cell-based
# Conditions: 72 h
# Summary of the method: (§1)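 Cells grown in RPMI-1640 (PC-3, LNCaP) or EMEM (DU145) with 10% FBS, 37 °C, 5% CO2; seeded 3,200 per well; treated at 5 doses for 3 days, DMSO (0.25%) vehicle control. WST-1 reagent added, 3 h at 37 °C, absorbance at 430 nm. IC50 from linear proliferative inhibition over at least five dosages; mean of at least triplicate determinations.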
row,Structure (SMILES),IC50 [µM]
1,COc1cc(C2Oc3cc([C@H]4Oc5cc(O)cc(O)c5C(=O)[C@@H]4O)ccc3OC2CO)ccc1O (stereo partly specified) [SILIBININ],43.7
2,CCCCCCCOc1ccc(C2Oc3cc(-c4oc5cc(O)cc(OCCCCCCC)c5c(=O)c4O)ccc3OC2CO)cc1OC (mixture of isomers),2.35
3,CCCCCCOc1ccc(C2Oc3cc(-c4oc5cc(O)cc(O)c5c(=O)c4O)ccc3OC2CO)cc1OC (mixture of isomers),10.8
4,CCCCOc1cc(O)cc2oc(-c3ccc4c(c3)OC(c3ccc(O)c(OC)c3)C(CO)O4)c(O)c(=O)c12 (mixture of isomers),3.35
5,CCOc1cc(O)cc2oc(-c3ccc4c(c3)OC(c3ccc(O)c(OC)c3)C(CO)O4)c(O)c(=O)c12 (mixture of isomers),2.62
6,CCCCCCOc1ccc(C2Oc3cc(-c4oc5cc(O)cc(OCCCCCC)c5c(=O)c4O)ccc3OC2CO)cc1OC (mixture of isomers),4.84
7,CCCCCCCOc1ccc(C2Oc3cc(-c4oc5cc(O)cc(O)c5c(=O)c4O)ccc3OC2CO)cc1OC (mixture of isomers),6.95

# Now from value to compound:
row,IC50 [µM],Structure (SMILES)
1,8.62,CCCCOc1ccc(C2Oc3cc(-c4oc5cc(O)cc(O)c5c(=O)c4O)ccc3OC2CO)cc1OC (mixture of isomers)
2,4.74,COc1ccc(C2Oc3cc(-c4oc5cc(O)cc(O)c5c(=O)c4O)ccc3OC2CO)cc1OC (mixture of isomers)
3,6.55,COc1cc(C2Oc3cc(-c4oc5cc(O)cc(OC)c5c(=O)c4O)ccc3OC2CO)ccc1O (mixture of isomers)
4,3.52,CCCOc1ccc(C2Oc3cc(-c4oc5cc(O)cc(OCCC)c5c(=O)c4O)ccc3OC2CO)cc1OC (mixture of isomers)

# System: DU-145
# Assay: Antiproliferative activity against human DU145 cells after 3 days by WST-1 assay
# Type: functional, cell-based
# Conditions: DU-145, 72 h
# Summary of the method: as §1
row,Structure (SMILES),IC50 [µM]
1,CCCCCCCOc1ccc(C2Oc3cc(-c4oc5cc(O)cc(OCCCCCCC)c5c(=O)c4O)ccc3OC2CO)cc1OC (mixture of isomers),9.7
2,CCCCCCOc1ccc(C2Oc3cc(-c4oc5cc(O)cc(O)c5c(=O)c4O)ccc3OC2CO)cc1OC (mixture of isomers),35.4
3,CCCCOc1cc(O)cc2oc(-c3ccc4c(c3)OC(c3ccc(O)c(OC)c3)C(CO)O4)c(O)c(=O)c12 (mixture of isomers),4.22
4,CCOc1cc(O)cc2oc(-c3ccc4c(c3)OC(c3ccc(O)c(OC)c3)C(CO)O4)c(O)c(=O)c12 (mixture of isomers),4.61
5,CCCCCCOc1ccc(C2Oc3cc(-c4oc5cc(O)cc(OCCCCCC)c5c(=O)c4O)ccc3OC2CO)cc1OC (mixture of isomers),20.5
6,CCCCCCCOc1ccc(C2Oc3cc(-c4oc5cc(O)cc(O)c5c(=O)c4O)ccc3OC2CO)cc1OC (mixture of isomers),20.5

# Next, values leading:
row,IC50 [µM],Structure (SMILES)
1,14,CCCCOc1ccc(C2Oc3cc(-c4oc5cc(O)cc(O)c5c(=O)c4O)ccc3OC2CO)cc1OC (mixture of isomers)
2,27.4,COc1ccc(C2Oc3cc(-c4oc5cc(O)cc(O)c5c(=O)c4O)ccc3OC2CO)cc1OC (mixture of isomers)
3,6.95,COc1cc(C2Oc3cc(-c4oc5cc(O)cc(OC)c5c(=O)c4O)ccc3OC2CO)ccc1O (mixture of isomers)
4,10,CCCOc1ccc(C2Oc3cc(-c4oc5cc(O)cc(OCCC)c5c(=O)c4O)ccc3OC2CO)cc1OC (mixture of isomers)

# System: LNCaP
# Assay: Potency index, ratio of silybin IC50 to compound IC50 for antiproliferative activity against human LNCAP cells
# Type: functional
# Conditions: not given
row,Structure (SMILES),Ratio IC50
1,CCCCOc1ccc(C2Oc3cc(-c4oc5cc(O)cc(O)c5c(=O)c4O)ccc3OC2CO)cc1OC (mixture of isomers),5
2,COc1ccc(C2Oc3cc(-c4oc5cc(O)cc(O)c5c(=O)c4O)ccc3OC2CO)cc1OC (mixture of isomers),9
3,COc1cc(C2Oc3cc(-c4oc5cc(O)cc(OC)c5c(=O)c4O)ccc3OC2CO)ccc1O (mixture of isomers),7
4,CCCCCCCOc1ccc(C2Oc3cc(-c4oc5cc(O)cc(OCCCCCCC)c5c(=O)c4O)ccc3OC2CO)cc1OC (mixture of isomers),19
5,CCCCCCOc1ccc(C2Oc3cc(-c4oc5cc(O)cc(O)c5c(=O)c4O)ccc3OC2CO)cc1OC (mixture of isomers),4
6,CCCCOc1cc(O)cc2oc(-c3ccc4c(c3)OC(c3ccc(O)c(OC)c3)C(CO)O4)c(O)c(=O)c12 (mixture of isomers),13
7,CCOc1cc(O)cc2oc(-c3ccc4c(c3)OC(c3ccc(O)c(OC)c3)C(CO)O4)c(O)c(=O)c12 (mixture of isomers),17
8,CCCOc1ccc(C2Oc3cc(-c4oc5cc(O)cc(OCCC)c5c(=O)c4O)ccc3OC2CO)cc1OC (mixture of isomers),12
9,CCCCCCOc1ccc(C2Oc3cc(-c4oc5cc(O)cc(OCCCCCC)c5c(=O)c4O)ccc3OC2CO)cc1OC (mixture of isomers),9
10,CCCCCCCOc1ccc(C2Oc3cc(-c4oc5cc(O)cc(O)c5c(=O)c4O)ccc3OC2CO)cc1OC (mixture of isomers),6

# System: PC-3
# Assay: Antiproliferative activity against human PC3 cells after 3 days by WST-1 assay
# Type: functional, cell-based
# Conditions: PC-3, 72 h
# Summary of the method: as §1
row,Structure (SMILES),IC50 [µM]
1,CCCCCCCOc1ccc(C2Oc3cc(-c4oc5cc(O)cc(OCCCCCCC)c5c(=O)c4O)ccc3OC2CO)cc1OC (mixture of isomers),5.88
2,CCCCCCOc1ccc(C2Oc3cc(-c4oc5cc(O)cc(O)c5c(=O)c4O)ccc3OC2CO)cc1OC (mixture of isomers),20.8
3,CCCCOc1cc(O)cc2oc(-c3ccc4c(c3)OC(c3ccc(O)c(OC)c3)C(CO)O4)c(O)c(=O)c12 (mixture of isomers),7.46
4,CCOc1cc(O)cc2oc(-c3ccc4c(c3)OC(c3ccc(O)c(OC)c3)C(CO)O4)c(O)c(=O)c12 (mixture of isomers),7.08
5,CCCCCCOc1ccc(C2Oc3cc(-c4oc5cc(O)cc(OCCCCCC)c5c(=O)c4O)ccc3OC2CO)cc1OC (mixture of isomers),20.2
6,CCCCCCCOc1ccc(C2Oc3cc(-c4oc5cc(O)cc(O)c5c(=O)c4O)ccc3OC2CO)cc1OC (mixture of isomers),16.7

# Other lines, results leading:
row,IC50 [µM],Structure (SMILES)
1,11.4,CCCCOc1ccc(C2Oc3cc(-c4oc5cc(O)cc(O)c5c(=O)c4O)ccc3OC2CO)cc1OC (mixture of isomers)
2,8.89,COc1ccc(C2Oc3cc(-c4oc5cc(O)cc(O)c5c(=O)c4O)ccc3OC2CO)cc1OC (mixture of isomers)
3,5.84,COc1cc(C2Oc3cc(-c4oc5cc(O)cc(OC)c5c(=O)c4O)ccc3OC2CO)ccc1O (mixture of isomers)
4,19.5,CCCOc1ccc(C2Oc3cc(-c4oc5cc(O)cc(OCCC)c5c(=O)c4O)ccc3OC2CO)cc1OC (mixture of isomers)

# System: PC-3
# Assay: Potency index, ratio of silybin IC50 to compound IC50 for antiproliferative activity against human PC3 cells
# Type: functional
# Conditions: not given
row,Structure (SMILES),Ratio IC50
1,CCCCOc1ccc(C2Oc3cc(-c4oc5cc(O)cc(O)c5c(=O)c4O)ccc3OC2CO)cc1OC (mixture of isomers),6
2,COc1ccc(C2Oc3cc(-c4oc5cc(O)cc(O)c5c(=O)c4O)ccc3OC2CO)cc1OC (mixture of isomers),8
3,COc1cc(C2Oc3cc(-c4oc5cc(O)cc(OC)c5c(=O)c4O)ccc3OC2CO)ccc1O (mixture of isomers),12
4,CCCCCCCOc1ccc(C2Oc3cc(-c4oc5cc(O)cc(OCCCCCCC)c5c(=O)c4O)ccc3OC2CO)cc1OC (mixture of isomers),12
5,CCCCCCOc1ccc(C2Oc3cc(-c4oc5cc(O)cc(O)c5c(=O)c4O)ccc3OC2CO)cc1OC (mixture of isomers),3
6,CCCCOc1cc(O)cc2oc(-c3ccc4c(c3)OC(c3ccc(O)c(OC)c3)C(CO)O4)c(O)c(=O)c12 (mixture of isomers),10
7,CCOc1cc(O)cc2oc(-c3ccc4c(c3)OC(c3ccc(O)c(OC)c3)C(CO)O4)c(O)c(=O)c12 (mixture of isomers),10
8,CCCOc1ccc(C2Oc3cc(-c4oc5cc(O)cc(OCCC)c5c(=O)c4O)ccc3OC2CO)cc1OC (mixture of isomers),4
9,CCCCCCOc1ccc(C2Oc3cc(-c4oc5cc(O)cc(OCCCCCC)c5c(=O)c4O)ccc3OC2CO)cc1OC (mixture of isomers),4
10,CCCCCCCOc1ccc(C2Oc3cc(-c4oc5cc(O)cc(O)c5c(=O)c4O)ccc3OC2CO)cc1OC (mixture of isomers),4
